Measured values taken from ChEMBL document CHEMBL4007417, “Target Elucidation by Cocrystal Structures of NADH-Ubiquinone Oxidoreductase of Plasmodium falciparum (PfNDH2) with Small Molecule To Eliminate Drug-Resistant Malaria” (J Med Chem, 2017).
Active and inactive are the calls of the source. The calls are words filed in the database; no cut-off is given here.

Experiments:
Plasmodium yoelii [1] = assay: Antimalarial activity against Plasmodium yoelii YM infected in BALB/c mouse assessed as mouse survival at 30 mg/kg, sc administered QD for 4 days starting at 96 hrs post infection by Giemsa-staining based microscopic analysis; format: functional
Outline: (§1)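 Mice inoculated with 1×106 P. yoelii parasites. Subcutaneous dosing for 4 days starting 96 h post infection, given once daily or twice daily 8 h apart. Parasitemia followed on Giemsa-stained blood smears. Survival recorded at 40 days post infection; groups of n=3. DMSO-only mice served as untreated controls.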

Plasmodium yoelii [2] = assay: Antimalarial activity against Plasmodium yoelii YM infected in BALB/c mouse assessed as parasite growth inhibition at 10 mg/kg, sc administered BID for 4 days starting at 96 hrs post infection, 8 hrs apart by Giemsa-staining based microscopic analysis; format: functional; details: read-out: GI
Outline: (§2)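 P. yoelii-infected mice, n=3 per group. Subcutaneous injection twice daily, 8 h apart, for 4 days starting at 96 h post infection. Growth inhibition read from blood smears at 24 h post treatment. Cure time taken as the minimum period to cure all mice in the group. DMSO controls included.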

Plasmodium falciparum [3] = assay: Antimalarial activity against […] asexual blood stage Plasmodium falciparum 3D7 after 72 hrs by SYBR green-based fluorometric analysis; format: functional; details: 3D7, 72 h
Outline: (§3)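 Mid-ring-stage cultures (~6-10 h post-invasion) at 1% parasitemia and 2% hematocrit, in triplicate. Twofold serial dilutions from a top concentration of 100 nM. Incubated 72 h at 37 °C under 5% CO2/5% O2/90% N2. Lysis buffer containing 5×SYBR Green I added, 20 min in the dark, fluorescence read at ex 485/em 538 nm. EC50 derived.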

Plasmodium yoelii [4] = assay: Antimalarial activity against Plasmodium yoelii YM infected in BALB/c mouse assessed as mouse survival at 5 mg/kg, sc administered QD for 4 days starting at 2 hrs post infection by Giemsa-staining based microscopic analysis; format: functional
Outline: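 Mice inoculated with 1×106 P. yoelii parasites, then dosed subcutaneously once daily for 4 days starting 2 h post infection. Parasitemia followed by microscopy of blood smears. Survival scored at 40 days post infection in groups of n=3 mice. DMSO-only controls.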

Plasmodium falciparum [5] = assay: Antimalarial activity against chloroquine/quinine/sulfadoxine-pyrimethamine/amodiaquine-resistant asexual blood stage Plasmodium falciparum Dd2 assessed as reduction in parasite recrudescence at 10 times EC50 for 72 hrs measured after 28 days post invasion by Giemsa staining-based light microscopic analysis; format: functional
Outline: (§4)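 Parasite cultures exposed for 72 h to 10× EC50 of inhibitor. Drug then removed and cultures maintained for 28 days post treatment. Recrudescence monitored by microscopy.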

Plasmodium falciparum [6] = assay: Antimalarial activity against chloroquine/quinine/sulfadoxine-pyrimethamine/amodiaquine-resistant asexual blood stage Plasmodium falciparum Dd2 after 72 hrs by SYBR green-based fluorometric analysis; format: functional; details: Dd2, 72 h; outline: as §3
Plasmodium falciparum [7] = assay: Antimalarial activity against dihydroartemisinin-resistant asexual blood stage Plasmodium falciparum 803 assessed as reduction in parasite recrudescence at 10 times EC50 for 72 hrs measured after 28 days post invasion by Giemsa staining-based light microscopic analysis; format: functional; outline: as §4
Plasmodium falciparum [8] = assay: Antimalarial activity against chloroquine/quinine-resistant asexual blood stage Plasmodium falciparum S35 after 72 hrs by SYBR green-based fluorometric analysis; format: functional; details: S35, 72 h; outline: as §3
Plasmodium falciparum [9] = assay: Antimalarial activity against multi drug-resistant asexual blood stage Plasmodium falciparum Fab9 after 72 hrs by SYBR green-based fluorometric analysis; format: functional; details: Fab9, 72 h; outline: as §3
Plasmodium falciparum [10] = assay: Antimalarial activity against mid/late trophozoite stage of Plasmodium falciparum 3D7 assessed as reduction in parasitemia at 10 times EC50 administered at synchronized early ring stages and then removed from culture at 2 hrs intervals after 34 hrs paraiste invasion stage and measured till 40 hrs post invasion by SYBR green-based fluorometric analysis; format: functional; design: scale not given: the % may be the effect or the level left
Outline: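 Synchronized early-ring P. falciparum 3D7 treated with about 10×EC50 compound. Compound removed at 2 h intervals starting at t=34 h (trophozoite), then parasites returned to compound-free medium. Maturation through a single ~48 h asexual cycle followed.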

Plasmodium yoelii [11] = assay: Antimalarial activity against Plasmodium yoelii YM infected in BALB/c mouse assessed as parasite growth inhibition at 30 mg/kg, sc administered BID for 4 days starting at 96 hrs post infection, 8 hrs apart by Giemsa-staining based microscopic analysis; format: functional; details: read-out: GI; outline: as §2
Plasmodium falciparum [12] = assay: Antimalarial activity against […] asexual blood stage Plasmodium falciparum 3D7 assessed as reduction in parasite recrudescence at 10 times EC50 for 72 hrs measured after 28 days post invasion by Giemsa staining-based light microscopic analysis; format: functional; outline: as §4
Plasmodium yoelii [13] = assay: Antimalarial activity against Plasmodium yoelii YM infected in BALB/c mouse assessed as time duration for parasite cure at 30 mg/kg, sc administered QD for 4 days starting at 96 hrs post infection by Giemsa-staining based microscopic analysis; format: functional
Outline: (§5)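 P. yoelii-infected mice, n=3 per group. Subcutaneous injection once daily for 4 days starting at 96 h post infection. Parasitemia followed on blood-smear microscopy, with inhibition measured at 24 h post treatment. Cure time taken as the minimum period to cure all mice; survival recorded at 40 days. DMSO controls included.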

Plasmodium yoelii [14] = assay: Antimalarial activity against Plasmodium yoelii YM infected in BALB/c mouse assessed reduction in parasitemia at 30 mg/kg/day, sc for 4 days by Giemsa-staining based microscopic analysis; format: functional, organism-based; outline: as §5
Plasmodium falciparum [15] = assay: Antimalarial activity against dihydroartemisinin-resistant asexual blood stage Plasmodium falciparum 803 after 72 hrs by SYBR green-based fluorometric analysis; format: functional; details: Plasmodium falciparum, 803, 72 h; outline: as §3
Plasmodium yoelii [16] = assay: Antimalarial activity against Plasmodium yoelii YM infected in BALB/c mouse assessed as parasite cure level at 10 mg/kg, ip administered on days 1 post infection by Giemsa-stained microscopic analysis; format: functional, organism-based
Outline: (§6)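 Mice (groups of three) inoculated with 1×10^6 P. yoelii parasites. Single intraperitoneal dose of 10, 30 or 90 mg/kg given 24 h after inoculation. DMSO-only untreated group included. Outcome followed by blood-smear microscopy for cure, with survival scored at 40 days post infection.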

HeLa = assay: Cytotoxicity against human HeLa cells assessed as reduction in cell viability up to 2 uM after 48 hrs by MTT assay; format: cell-based
Outline: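 HeLa cell viability measured by MTT assay with compound at concentrations up to 2 µM.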

Plasmodium yoelii [17] = assay: Antimalarial activity against Plasmodium yoelii YM infected in BALB/c mouse assessed as mouse survival at 10 mg/kg, sc administered BID for 4 days starting at 96 hrs post infection, 8 hrs apart by Giemsa-staining based microscopic analysis; format: functional; outline: as §1
Plasmodium falciparum [18] = assay: Antimalarial activity against chloroquine-resistant asexual blood stage Plasmodium falciparum GB4 after 72 hrs by SYBR green-based fluorometric analysis; format: functional; details: GB4, 72 h; outline: as §3
Plasmodium yoelii [19] = assay: Antimalarial activity against Plasmodium yoelii YM infected in BALB/c mouse assessed as mouse survival at 30 mg/kg, sc administered BID for 4 days starting at 96 hrs post infection, 8 hrs apart by Giemsa-staining based microscopic analysis; format: functional; outline: as §1
Plasmodium falciparum [20] = assay: Antimalarial activity against quinine-resistant asexual blood stage Plasmodium falciparum C2A after 72 hrs by SYBR green-based fluorometric analysis; format: functional; outline: as §3
Plasmodium yoelii [21] = assay: Antimalarial activity against Plasmodium yoelii YM infected in BALB/c mouse assessed as parasite growth inhibition at 5 mg/kg, sc administered QD for 4 days starting at 2 hrs post infection by Giemsa-staining based microscopic analysis; format: functional; details: read-out: GI
Outline: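 P. yoelii-infected mice, n=3 per group. Subcutaneous injection once daily for 4 days starting at 2 h post infection. Growth inhibition determined at 24 h post treatment by blood-smear microscopy. Cure time taken as the minimum period to cure all mice in the group.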

Plasmodium falciparum [22] = assay: Antimalarial activity against Plasmodium falciparum 3D7 assessed as alteration of parasite morphology at 10 times EC50 dosed at ring stage […] by Giemsa staining-based light microscopic analysis; format: functional, organism-based
Plasmodium yoelii [23] = assay: Antimalarial activity against Plasmodium yoelii YM infected in BALB/c mouse assessed as parasite growth inhibition at 90 mg/kg, sc administered BID for 4 days starting at 96 hrs post infection, 8 hrs apart by Giemsa-staining based microscopic analysis; format: functional; details: read-out: GI; outline: as §2
Plasmodium yoelii [24] = assay: Antimalarial activity against Plasmodium yoelii YM infected in BALB/c mouse assessed as parasite growth inhibition at 30 mg/kg, sc administered QD for 4 days starting at 96 hrs post infection by Giemsa-staining based microscopic analysis; format: functional; details: read-out: GI; outline: as §5
Plasmodium falciparum [25] = assay: Antimalarial activity against sulfadoxine-pyrimethamine/mefloquine resistant asexual blood stage Plasmodium falciparum CP286 after 72 hrs by SYBR green-based fluorometric analysis; format: functional; details: CP286, 72 h; outline: as §3
Plasmodium yoelii [26] = assay: Antimalarial activity against Plasmodium yoelii YM infected in BALB/c mouse assessed as time duration for parasite cure at 90 mg/kg, sc administered BID for 4 days starting at 96 hrs post infection, 8 hrs apart by Giemsa-staining based microscopic analysis; format: functional; outline: as §2
Plasmodium yoelii [27] = assay: Antimalarial activity against Plasmodium yoelii YM infected in BALB/c mouse assessed as time duration for parasite cure at 30 mg/kg, sc administered BID for 4 days starting at 96 hrs post infection, 8 hrs apart by Giemsa-staining based microscopic analysis; format: functional; outline: as §2
Plasmodium yoelii [28] = assay: Antimalarial activity against Plasmodium yoelii YM infected in BALB/c mouse assessed as mouse survival at 90 mg/kg, sc administered BID for 4 days starting at 96 hrs post infection, 8 hrs apart by Giemsa-staining based microscopic analysis; format: functional; outline: as §1
Plasmodium falciparum [29] = assay: Antimalarial activity against chloroquine/quinine/sulfadoxine-pyrimethamine/amodiaquine-resistant asexual blood stage Plasmodium falciparum PC26 after 72 hrs by SYBR green-based fluorometric analysis; format: functional; details: PC26, 72 h; outline: as §3
Plasmodium falciparum [30] = assay: Antimalarial activity against multi drug-resistant asexual blood stage Plasmodium falciparum D10 after 72 hrs by SYBR green-based fluorometric analysis; format: functional; details: D10, 72 h; outline: as §3
Plasmodium yoelii [31] = assay: Antimalarial activity against Plasmodium yoelii YM infected in BALB/c mouse assessed as parasite cure level at 10 to 90 mg/kg, ip administered on days 1 post infection by Giemsa-stained microscopic analysis; format: functional, organism-based; outline: as §6
Plasmodium yoelii [32] = assay: Antimalarial activity against Plasmodium yoelii YM infected in BALB/c mouse assessed as time duration for parasite cure at 10 mg/kg, sc administered BID for 4 days starting at 96 hrs post infection, 8 hrs apart by Giemsa-staining based microscopic analysis; format: functional; outline: as §2

Question: What does the source list for `Cc1c(-c2ccc(Cc3ccc(SC(F)(F)F)cc3)cc2)[nH]c2cccc(F)c2c1=O`?
Answer: survival at 30 mg/kg (Plasmodium yoelii [1]): 66.7%; inhibition in vivo at 10 mg/kg (Plasmodium yoelii [2]): 0%; EC50 (Plasmodium falciparum [3]): 5.69 nM; survival at 5 mg/kg (Plasmodium yoelii [4]): 0%; Activity (Plasmodium falciparum [5]): Active; EC50 (Plasmodium falciparum [6]): 2.1 nM; Activity (Plasmodium falciparum [7]): Active; EC50 (Plasmodium falciparum [8]): 4.82 nM; EC50 (Plasmodium falciparum [9]): 5.46 nM; Activity (Plasmodium falciparum [10]): >=50%; inhibition in vivo at 30 mg/kg (Plasmodium yoelii [11]): 99.8%; Activity (Plasmodium falciparum [12]): Active; Time (Plasmodium yoelii [13]): 18 days; Activity (Plasmodium yoelii [14]): Active; EC50 (Plasmodium falciparum [15]): 4.66 nM; Activity (Plasmodium yoelii [16]): inactive; Activity (HeLa): Non-Toxic; survival at 10 mg/kg (Plasmodium yoelii [17]): 0%; EC50 (Plasmodium falciparum [18]): 3.17 nM; survival at 30 mg/kg (Plasmodium yoelii [19]): 100%; EC50 (Plasmodium falciparum [20]): 5.26 nM; inhibition in vivo at 5 mg/kg (Plasmodium yoelii [21]): 0%; Activity (Plasmodium falciparum [22]): Active; inhibition in vivo at 90 mg/kg (Plasmodium yoelii [23]): 100%; inhibition in vivo at 30 mg/kg (Plasmodium yoelii [24]): 77.4%; EC50 (Plasmodium falciparum [25]): 6.24 nM; Time (Plasmodium yoelii [26]): 14 days; Time (Plasmodium yoelii [27]): 15 days; survival at 90 mg/kg (Plasmodium yoelii [28]): 100%; EC50 (Plasmodium falciparum [29]): 4.42 nM; EC50 (Plasmodium falciparum [30]): 7.7 nM

Question: Which inhibition in vivo at 10 mg/kg (Plasmodium yoelii [2]) does the source give for `C[C@H]1[C@@H](O)O[C@@H]2O[C@@]3(C)CC[C@H]4[C@H](C)CC[C@@H]1[C@@]24OO3` [ARTENIMOL] here?
Answer: 100%

Question: What about the EC50 (Plasmodium falciparum [3]) of the same compound?
Answer: 4.32 nM

Question: And the Activity (Plasmodium yoelii [31])?
Answer: Active

Question: What about the inhibition in vivo at 30 mg/kg (Plasmodium yoelii [11]) of the same compound?
Answer: 100%

Question: And the survival at 10 mg/kg (Plasmodium yoelii [17])?
Answer: 100%

Question: What about the survival at 30 mg/kg (Plasmodium yoelii [19]) of the same compound?
Answer: 100%

Question: And the inhibition in vivo at 90 mg/kg (Plasmodium yoelii [23])?
Answer: 100%

Question: What about the Time (Plasmodium yoelii [26]) of the same compound?
Answer: 4 days

Question: What about the Time (Plasmodium yoelii [32]) of the same compound?
Answer: 15 days

Question: And the Time (Plasmodium yoelii [27])?
Answer: 4 days

Question: What about the survival at 90 mg/kg (Plasmodium yoelii [28]) of the same compound?
Answer: 100%
